# Reference: ChEMBL document CHEMBL1131243, “Structure-activity relationships of the 7-substituents of 5,4'-diamino-6,8,3'-trifluoroflavone, a potent antitumor agent” (J Med Chem, 1998)
# Legend:
# [1] = tested on: HeLa; assay: In vitro cytotoxicity against HeLa S3 cell lines, treated for 3 days then uptake of neutral red dye was measured; assay type: functional, cell-based; settings: Homo sapiens, 72 h
# [2] = tested on: Mus musculus; assay: Compound was tested for percentage Body weight change in vivo against MCF-7 cells implanted into Nude Mice, Dosage 25(mg/kg); assay type: functional, MCF7
# Procedure, shortened: (§1)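 Female nude mice carried MCF-7 implants, with tumor growth stimulated by estradiol propionate given on the first dosing day. Mice with tumors of 25–200 mm³ were selected 20 days after transplantation (n = 5). Compound was given orally on days 0–4 and 7–11. Tumor length and width were measured on days 0, 4, 7, 11, 14 and 18. T/C is V/V0 treated over control; body weight change in %.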
# [3] = tested on: Mus musculus; assay: Ratio of tumor growth rate of the drug-treated group relative to that of the control group at a dosw of 25 mg/kg; assay type: functional; procedure, shortened: as §1
# [4] = tested on: MCF7; assay: In vitro cytotoxicity against MCF-7 cell lines, treated for 3 days then uptake of neutral red dye was measured; assay type: functional, cell-based; settings: Homo sapiens, MCF7, 72 h
# [5] = tested on: Mus musculus; assay: Compound was tested for percentage Body weight change in vivo against MCF-7 cells implanted into Nude Mice, Dosage 50(mg/kg); assay type: functional, MCF7; procedure, shortened: as §1
# [6] = tested on: Mus musculus; assay: Ratio of tumor growth rate of the drug-treated group relative to that of the control group at a dose of 25 mg/kg; assay type: functional; procedure, shortened: as §1
# [7] = tested on: Mus musculus; assay: Ratio of tumor growth rate of the drug-treated group relative to that of the control group at a dose of 50 mg/kg; assay type: functional; procedure, shortened: as §1
# [8] = tested on: HeLa S3 (Homo sapiens); assay: Compound was tested for in vitro Cytotoxicity against HeLa S3 cell lines which were treated for 3 days and uptake of neutral red dye was measured; settings: HeLa S3, 72 h
# [9] = tested on: Mus musculus; assay: Compound was tested for percentage Body weight change in vivo against MCF-7 cells implanted into Nude Mice, Dosage 12.5(mg/kg); assay type: functional, MCF7; procedure, shortened: as §1
# [10] = tested on: Mus musculus; assay: Ratio of tumor growth rate of the drug-treated group relative to that of the control group at a dose of 12.5 mg/kg; assay type: functional; procedure, shortened: as §1
# [11] = tested on: Mus musculus; assay: Ratio of tumor growth rate of the drug-treated group relative to that of the control group at a dosw of 50 mg/kg; assay type: functional; procedure, shortened: as §1
# [12] = tested on: Mus musculus; assay: Compound was tested for percentage Body weight change in vivo against MCF-7 cells implanted into Nude Mice, Dosage 25 (mg/kg); assay type: functional, MCF7; procedure, shortened: as §1
# [13] = tested on: Mus musculus; assay: Compound was tested for percentage Body weight change in vivo against MCF-7 cells implanted into Nude Mice, Dosage 3.1(mg/kg); assay type: functional, MCF7; procedure, shortened: as §1
# [14] = tested on: Mus musculus; assay: Compound was tested for percentage Body weight change in vivo against MCF-7 cells implanted into Nude Mice, Dosage 6.3(mg/kg); assay type: functional, MCF7; procedure, shortened: as §1
# [15] = tested on: Mus musculus; assay: Ratio of tumor growth rate of the drug-treated group relative to that of the control group at a dose of 6.3 mg/kg; assay type: functional; procedure, shortened: as §1
# [16] = tested on: Mus musculus; assay: Ratio of tumor growth rate of the drug-treated group relative to that of the control group at a dose of 3.1 mg/kg; assay type: functional; procedure, shortened: as §1
# [17] = tested on: Mus musculus; assay: Ratio of tumor growth rate of the drug-treated group relative to that of the control group at a dosw of 6.3 mg/kg; assay type: functional; procedure, shortened: as §1
# [18] = tested on: Mus musculus; assay: Compound was tested for percentage Body weight change in vivo against MCF-7 cells implanted into Nude Mice, Dosage (mg/kg); assay type: functional, MCF7; procedure, shortened: as §1
# [19] = tested on: Mus musculus; assay: Compound was tested for percentage Body weight change in vivo against MCF-7 cells implanted into Nude Mice, Dosage 50 (mg/kg); assay type: functional, MCF7; procedure, shortened: as §1
# [20] = tested on: Mus musculus; assay: Compound was tested for percentage Body weight change in vivo against MCF-7 cells implanted into Nude Mice, Dosage 63(mg/kg); assay type: functional, MCF7; settings: in the assay text read “Dosage 6.3(mg/kg)” for “Dosage 63(mg/kg)”; procedure, shortened: as §1
# [21] = tested on: Mus musculus; assay: Ratio of tumor growth rate of the drug-treated group relative to that of the control group at a dosw of 63 mg/kg; assay type: functional; settings: dose 6.3 mg/kg; in the assay text read “6.3 mg/kg” for “63 mg/kg”; procedure, shortened: as §1
SMILES,IC50 [1] [µM],IC50 [4] [µM],also measured
CN(C)CCC(=O)OCc1c(F)c(N)c2c(=O)cc(-c3ccc(N)c(F)c3)oc2c1F,11,0.019,Body weight change [2]: -12%; T/C min [3]: 4.1%
CN(C)CCCC(=O)OCc1c(F)c(N)c2c(=O)cc(-c3ccc(N)c(F)c3)oc2c1F,4.5,0.029,Body weight change [2]: -8.4%; T/C min [3]: 15%
Nc1ccc(-c2cc(=O)c3c(N)c(F)c(CO)c(F)c3o2)cc1F,24,0.062,Body weight change [5]: -6.7%; Body weight change [2]: -4%; T/C min [6]: 17%; T/C min [7]: 1.6%
CCCCc1c(F)c(N)c2c(=O)cc(-c3ccc(N)c(F)c3)oc2c1F,> 100,8.8,
CS(=O)(=O)c1c(F)c(N)c2c(=O)cc(-c3ccc(N)c(F)c3)oc2c1F,> 100,> 10,
CCCCCC(=O)NCc1c(F)c(N)c2c(=O)cc(-c3ccc(N)c(F)c3)oc2c1F,,0.34,Body weight change [5]: 0%; T/C min [7]: 76%; IC50 [8]: > 100 µM
CN(C)c1c(F)c(N)c2c(=O)cc(-c3ccc(N)c(F)c3)oc2c1F,> 100,0.039,Body weight change [9]: -19%; T/C min [10]: 39%
Nc1ccc(-c2cc(=O)c3c(N)c(F)c(O)c(F)c3o2)cc1F,> 100,> 10,
CN(C)Cc1c(F)c(N)c2c(=O)cc(-c3ccc(N)c(F)c3)oc2c1F,8.9,0.072,Body weight change [2]: -17%; T/C min [3]: 16%
CSc1c(F)c(N)c2c(=O)cc(-c3ccc(N)c(F)c3)oc2c1F,> 100,0.19,
CN(C)CCCOCc1c(F)c(N)c2c(=O)cc(-c3ccc(N)c(F)c3)oc2c1F,12,> 10,
COCc1c(F)c(N)c2c(=O)cc(-c3ccc(N)c(F)c3)oc2c1F,> 100,0.046,Body weight change [5]: 0%; T/C min [11]: 89%
COc1c(F)c(N)c2c(=O)cc(-c3ccc(N)c(F)c3)oc2c1F,34,0.1,
C[S+]([O-])c1c(F)c(N)c2c(=O)cc(-c3ccc(N)c(F)c3)oc2c1F (stereo not given),> 100,2.5,
Nc1ccc(-c2cc(=O)c3c(N)c(F)cc(F)c3o2)cc1F,> 100,0.04,Body weight change [12]: -7.4%; T/C min [6]: 11%
Nc1ccc(-c2cc(=O)c3c(N)c(F)c(N)c(F)c3o2)cc1F,19,0.0077,Body weight change [13]: 5.7%; Body weight change [14]: -13%; Body weight change [9]: -22%; T/C min [15]: 26%; T/C min [10]: 18%; T/C min [16]: 55%
[N-]=[N+]=Nc1c(F)c(N)c2c(=O)cc(-c3ccc(N)c(F)c3)oc2c1F,1.2,0.46,
CCc1c(F)c(N)c2c(=O)cc(-c3ccc(N)c(F)c3)oc2c1F,> 100,0.13,

SMILES,IC50 [1] [µM],IC50 [4] [µM],also measured
Nc1ccc(-c2cc(=O)c3c(N)c(F)c(C(=O)O)c(F)c3o2)cc1F,> 100,> 10,
CCCCCC(=O)OCc1c(F)c(N)c2c(=O)cc(-c3ccc(N)c(F)c3)oc2c1F,34,0.16,Body weight change [14]: -5.9%; Body weight change [2]: -7.9%; Body weight change [9]: -8.4%; T/C min [15]: 27%; T/C min [10]: 7.9%; T/C min [6]: 0.8%
CCOC(=O)c1c(F)c(N)c2c(=O)cc(-c3ccc(N)c(F)c3)oc2c1F,> 100,1.4,
CN(C)CC(=O)OCc1c(F)c(N)c2c(=O)cc(-c3ccc(N)c(F)c3)oc2c1F,9.2,0.026,Body weight change [5]: -11%; Body weight change [14]: -4.8%; Body weight change [2]: -9%; T/C min [17]: 68%; T/C min [6]: 4%; T/C min [7]: 1%
Nc1ccc(-c2cc(=O)c3c(N)c(F)c(Br)c(F)c3o2)cc1F,> 100,0.16,
CN(C)CCOc1c(F)c(N)c2c(=O)cc(-c3ccc(N)c(F)c3)oc2c1F,1.5,1.4,
Nc1ccc(-c2cc(=O)c3c(N)c(F)c(Cl)c(F)c3o2)cc1F,> 100,0.21,
CCC(=O)OCc1c(F)c(N)c2c(=O)cc(-c3ccc(N)c(F)c3)oc2c1F,69,0.13,Body weight change [18]: -2.4%; T/C min [6]: 79%
CC(=O)OCc1c(F)c(N)c2c(=O)cc(-c3ccc(N)c(F)c3)oc2c1F,4.9,0.026,Body weight change [5]: -4.5%; Body weight change [2]: -5.9%; T/C min [6]: 6.1%; T/C min [7]: 11%
NCc1c(F)c(N)c2c(=O)cc(-c3ccc(N)c(F)c3)oc2c1F,8.8,0.026,Body weight change [19]: -11%; Body weight change [20]: -5.8%; Body weight change [2]: -8.5%; T/C min [11]: 1.1%; T/C min [6]: 11%; T/C min [21]: 60%
CN(C)CCOCc1c(F)c(N)c2c(=O)cc(-c3ccc(N)c(F)c3)oc2c1F,4.6,> 10,Body weight change [5]: -7.9%; T/C min [11]: 57%
CCCCCCCCCC(=O)OCc1c(F)c(N)c2c(=O)cc(-c3ccc(N)c(F)c3)oc2c1F,> 100,0.1,Body weight change [2]: -5%; T/C min [6]: 13%
CCCCCCCCCCCCCCCCCC(=O)OCc1c(F)c(N)c2c(=O)cc(-c3ccc(N)c(F)c3)oc2c1F,> 100,> 10,Body weight change [2]: -4.8%; T/C min [6]: 20%
CCCCCCc1c(F)c(N)c2c(=O)cc(-c3ccc(N)c(F)c3)oc2c1F,21,> 10,
C[N+](C)(C)Cc1c(F)c(N)c2c(=O)cc(-c3ccc(N)c(F)c3)oc2c1F,32,3.1,
CCCOCc1c(F)c(N)c2c(=O)cc(-c3ccc(N)c(F)c3)oc2c1F,78,1.2,
CCCCCCOCc1c(F)c(N)c2c(=O)cc(-c3ccc(N)c(F)c3)oc2c1F,> 100,7.1,
Cc1c(F)c(N)c2c(=O)cc(-c3ccc(N)c(F)c3)oc2c1F [AMINOFLAVONE],> 100,0.013,Body weight change [14]: -8.7%; Body weight change [9]: -11%; T/C min [15]: 55%; T/C min [10]: 11%
